Data from ChEMBL document CHEMBL2390833, “Elucidation of the pharmacophore of echinocystic acid, a new lead for blocking HCV entry” (Eur J Med Chem, 2013).

Key:
Hepatitis C virus [1] = test: Antiviral activity against Hepatitis C virus assessed as blockage of HCV pseudo paricle entry to human Hep3B cells at 5 uM after 72 hrs; format: functional, Hepacivirus hominis, Hep 3B2
[2] = tested on: Vesicular stomatitis virus; test: Antiviral activity against Vesicular stomatitis virus assessed as blockage of VSV pseudo paricle entry to human Hep3B cells at 1 uM after 72 hrs; format: functional, Hep 3B2
Hepatitis C virus [3] = test: Antiviral activity against Hepatitis C virus assessed as blockage of HCV pseudo paricle entry to human Hep3B cells at 1 uM after 72 hrs; format: functional, Hepacivirus hominis, Hep 3B2
[4] = Hemolytic activity in rabbit RBC assessed as hemolysis after 60 mins by microtitre plate reader analysis; format: ADME, cell-based, Oryctolagus cuniculus; conditions: erythrocyte, 1 h
Procedure, shortened: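 Rabbit erythrocytes at 2% (5 × 10⁸ RBC/mL) in PBS, pH 7.4, exposed to serially diluted compounds for 60 min at 37 °C. Hemolysis was read as absorbance at 541 nm, and percentage hemolysis was calculated by the routine method.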

[5] = tested on: Vesicular stomatitis virus; test: Antiviral activity against Vesicular stomatitis virus assessed as blockage of VSV pseudo paricle entry to human Hep3B cells at 5 uM after 72 hrs; format: functional, Hep 3B2

CC1(C)[C@@H](O)CC[C@]2(C)[C@H]3CC=C4[C@@H]5C[C@](C)(CO)CC[C@]5(C(=O)O)[C@H](O)C[C@@]4(C)[C@]3(C)CC[C@@H]12
Activity (Hepatitis C virus [1]): 36.5%
Activity [2]: -2.5%
Activity (Hepatitis C virus [3]): 16.5%
Activity [4]: Non-toxic
Activity [5]: 3.6%

CC1(C)C[C@H]2C3=CC[C@@H]4[C@@]5(C)[C@H](O)C[C@H](O)C(C)(C)[C@@H]5CC[C@@]4(C)[C@]3(C)C[C@@H](O)[C@@]23C[C@@H]1OC3=O
Activity (Hepatitis C virus [1]): 72.6%
Activity [2]: 1.8%
Activity (Hepatitis C virus [3]): 28.9%
Activity [4]: Non-toxic
Activity [5]: 19.2%

CC1(C)CC[C@@]2(C(=O)O)C(=C3C=C[C@@H]4[C@@]5(C)CC[C@H](O)C(C)(C)[C@@H]5C[C@H](O)[C@@]4(C)[C@]3(C)C[C@H]2O)C1
Activity (Hepatitis C virus [1]): 31.9%
Activity [2]: -13.7%
Activity (Hepatitis C virus [3]): 22.2%
Activity [5]: -4.4%

CC1(C)C[C@H]2C3=CC[C@@H]4[C@@]5(C)CC[C@H](O)C(C)(C)[C@@H]5[C@H](O)C[C@@]4(C)[C@]3(C)C[C@@H](O)[C@@]23C[C@@H]1OC3=O
Activity (Hepatitis C virus [1]): 4.7%
Activity [2]: -8.3%
Activity (Hepatitis C virus [3]): -1%
Activity [4]: Non-toxic
Activity [5]: -24%

CC1(C)C[C@H]2C3=CC[C@@H]4[C@@]5(C)CC[C@H](O)C(C)(C)[C@@H]5CC[C@@]4(C)[C@]3(C)C[C@@H](O)[C@@]2(C(=O)O)C[C@@H]1O
Activity (Hepatitis C virus [1]): 18.4%
Activity [2]: 20.7%
Activity (Hepatitis C virus [3]): -5.7%
Activity [5]: 33.2%

CC1(C)CC[C@]2(C(=O)O)[C@H](O)C[C@]3(C)C(=CC[C@@H]4[C@@]5(C)CC[C@H](O)C(C)(C)[C@@H]5CC[C@]43C)[C@H]2C1 [ECHINOCYSTIC ACID]
Activity (Hepatitis C virus [1]): 75.5%
Activity [2]: -0.1%
Activity (Hepatitis C virus [3]): 21.3%
Activity [5]: -0.1%

CC1(C)CC[C@]2(C(=O)O)[C@H](O)C[C@]3(C)C(=CC[C@@H]4[C@@]5(C)CC[C@H](O)C(C)(C)[C@@H]5C[C@H](O)[C@]43C)[C@@H]2C1
Activity (Hepatitis C virus [1]): 53.5%
Activity [2]: 1.6%
Activity (Hepatitis C virus [3]): 30.4%
Activity [4]: Non-toxic
Activity [5]: 5.6%

CC1(C)C(=O)CC[C@]2(C)[C@H]3CC=C4[C@@H]5C[C@](C)(CO)CC[C@]5(C(=O)O)[C@H](O)C[C@@]4(C)[C@]3(C)CC[C@@H]12
Activity (Hepatitis C virus [1]): -3.3%
Activity [2]: -20%
Activity (Hepatitis C virus [3]): 3.1%
Activity [5]: 10.7%

CC1(C)CC[C@@]2(C(=O)O)C(=C3C=C[C@@H]4[C@@]5(C)[C@H](O)C[C@H](O)C(C)(C)[C@@H]5CC[C@@]4(C)[C@]3(C)C[C@H]2O)C1
Activity (Hepatitis C virus [1]): 26.3%
Activity [2]: -15.8%
Activity (Hepatitis C virus [3]): 2.3%
Activity [5]: 5.9%

CC1(C)CC2=C3C=C[C@@H]4[C@@]5(C)CC[C@H](O)C(C)(C)[C@@H]5CC[C@@]4(C)[C@]3(C)C[C@@H](O)[C@@]23C[C@@H]1OC3=O
Activity (Hepatitis C virus [1]): 31.7%
Activity [2]: -16.2%
Activity (Hepatitis C virus [3]): 11.6%
Activity [4]: Non-toxic
Activity [5]: -10.3%

CC1(C)CC[C@]2(C(=O)O)[C@H](O)C[C@]3(C)C(=CC[C@@H]4[C@@]5(C)CCC(=O)C(C)(C)[C@@H]5CC[C@]43C)[C@@H]2C1
Activity (Hepatitis C virus [1]): 41.6%
Activity [2]: -2.5%
Activity (Hepatitis C virus [3]): 7.5%
Activity [4]: Non-toxic
Activity [5]: 13.6%

CC1(C)CC[C@]2(C(=O)O)[C@H](O)C[C@]3(C)C(=CC[C@@H]4[C@@]5(C)[C@H](O)C[C@H](O)C(C)(C)[C@@H]5CC[C@]43C)[C@@H]2C1
Activity (Hepatitis C virus [1]): 35.2%
Activity [2]: 7.9%
Activity (Hepatitis C virus [3]): 14.3%
Activity [4]: Non-toxic
Activity [5]: 11.8%

CC1(C)C[C@H]2C3=CC[C@@H]4[C@@]5(C)CC[C@H](O)C(C)(C)[C@@H]5CC[C@@]4(C)[C@]3(C)C[C@@H](O)[C@@]23C[C@@H]1OC3=O
Activity (Hepatitis C virus [1]): 31.9%
Activity [2]: -17.3%
Activity (Hepatitis C virus [3]): 13.9%
Activity [4]: Non-toxic
Activity [5]: -12.1%
